{"data": "Measured values collected from several papers", "effect on": "cell growth or viability", "note": "Lines come from different studies, so protocols differ."}
{"Compound": "O=C(Cc1csc(NC(=O)c2cc3ccccc3[nH]2)n1)NN=Cc1cccc2ccccc12 (mixture of isomers)", "cell line": "HepG2", "assay": "MTT", "endpoint": "IC50", "result": "36 µM"}
{"Compound": "CCSc1nc(C2CC2)cc(C(F)(F)F)n1", "cell line": "HEK-293T", "assay": "ATP luminescence", "setting": "24 h", "endpoint": "CC50", "result": "> 60 µM"}
{"Compound": "COc1ccccc1C(=O)/C=C/c1cn(Cc2cn(-c3ccnc4cc(Cl)ccc34)nn2)c2ccccc12", "cell line": "HepG2", "assay": "MTT", "setting": "100 µM, 24 h", "endpoint": "viability", "result": "> 90%"}
{"Compound": "CCCCNCC(O)c1cc(Cl)cc2c1-c1ccc(Cl)cc1C2 (racemic)", "cell line": "HepG2", "setting": "48 h", "endpoint": "CC50", "result": "6.4 µM"}
{"Compound": "Clc1ccc(OC2=CC(c3ccc[nH]3)=N/C2=C\\NC23CC4CC(CC(C4)C2)C3)cc1", "cell line": "HepG2", "assay": "MTT", "setting": "48 h", "endpoint": "IC50", "result": "14.5 µM"}
{"Compound": "CC[S+]([O-])c1nc(-c2ccccc2)cc(C(F)(F)F)n1 (stereo not shown)", "cell line": "HEK-293T", "assay": "ATP luminescence", "setting": "24 h", "endpoint": "CC50", "result": "> 60 µM"}
{"Compound": "O[C@@H](CNCCN1CCN(C(c2ccccc2)c2ccccc2)CC1)c1cc(Cl)cc2c1-c1ccc(Cl)cc1C2", "cell line": "HepG2", "assay": "MTT", "setting": "72 h", "endpoint": "CC50", "result": "27.1 µM"}
{"Compound": "COc1ccc2[nH]c(C(=O)Nc3nc(CC(=O)NN=Cc4cccc5ccccc45)cs3)cc2c1 (mixture of isomers)", "cell line": "HepG2", "assay": "MTT", "endpoint": "IC50", "result": "24.2 µM"}
{"Compound": "O[C@@H](CN1CCN(C(c2ccccc2)c2ccccc2)CC1)c1cc(Cl)cc2c1-c1ccc(Cl)cc1C2", "cell line": "HepG2", "setting": "48 h", "endpoint": "CC50", "result": "> 50 µM"}
{"Compound": "CCS(=O)(=O)c1nc(C2CC2)cc(C(F)(F)F)n1", "cell line": "HEK-293T", "assay": "ATP luminescence", "setting": "24 h", "endpoint": "CC50", "result": "29 µM"}
